Data: ChEMBL document CHEMBL1128440 (J Med Chem, 1995)
Where “and” joins values, the source holds several entries; their conditions need not be identical. Equal values may be shown once.

Assays:
Rattus norvegicus [1] = species on record: Rattus norvegicus; assay: Tissue biodistribution into estrogen-primed immature female rat brain at 1 hr time interval; type: ADME, organism-based; details: in vivo
Outline: (§1)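 Immature female Sprague-Dawley rats (25 days old, ≈50 g, five per time point) primed with estradiol, 5 μg sc daily for 2 days in 50% ethanol/sunflower seed oil, used 24 h after the last injection. The 18F-labeled ligand was given iv by tail vein in 10% ethanol/saline. Decapitated at 1 or 3 h; blood and organs weighed and gamma-counted. Reported as %ID/g ± SD, n = 5.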

Rattus norvegicus [2] = species on record: Rattus norvegicus; assay: Tissue biodistribution into estrogen-primed immature female rat bone at 1 hr time interval; type: ADME, organism-based, Bone element; details: in vivo; outline: as §1
[3] = target: T1, Progesterone receptor (Homo sapiens) (UniProt P06401); assay: Binding selectivity index as the ratio of RBA value to that of NSB value.
T1 sequence (whole entry): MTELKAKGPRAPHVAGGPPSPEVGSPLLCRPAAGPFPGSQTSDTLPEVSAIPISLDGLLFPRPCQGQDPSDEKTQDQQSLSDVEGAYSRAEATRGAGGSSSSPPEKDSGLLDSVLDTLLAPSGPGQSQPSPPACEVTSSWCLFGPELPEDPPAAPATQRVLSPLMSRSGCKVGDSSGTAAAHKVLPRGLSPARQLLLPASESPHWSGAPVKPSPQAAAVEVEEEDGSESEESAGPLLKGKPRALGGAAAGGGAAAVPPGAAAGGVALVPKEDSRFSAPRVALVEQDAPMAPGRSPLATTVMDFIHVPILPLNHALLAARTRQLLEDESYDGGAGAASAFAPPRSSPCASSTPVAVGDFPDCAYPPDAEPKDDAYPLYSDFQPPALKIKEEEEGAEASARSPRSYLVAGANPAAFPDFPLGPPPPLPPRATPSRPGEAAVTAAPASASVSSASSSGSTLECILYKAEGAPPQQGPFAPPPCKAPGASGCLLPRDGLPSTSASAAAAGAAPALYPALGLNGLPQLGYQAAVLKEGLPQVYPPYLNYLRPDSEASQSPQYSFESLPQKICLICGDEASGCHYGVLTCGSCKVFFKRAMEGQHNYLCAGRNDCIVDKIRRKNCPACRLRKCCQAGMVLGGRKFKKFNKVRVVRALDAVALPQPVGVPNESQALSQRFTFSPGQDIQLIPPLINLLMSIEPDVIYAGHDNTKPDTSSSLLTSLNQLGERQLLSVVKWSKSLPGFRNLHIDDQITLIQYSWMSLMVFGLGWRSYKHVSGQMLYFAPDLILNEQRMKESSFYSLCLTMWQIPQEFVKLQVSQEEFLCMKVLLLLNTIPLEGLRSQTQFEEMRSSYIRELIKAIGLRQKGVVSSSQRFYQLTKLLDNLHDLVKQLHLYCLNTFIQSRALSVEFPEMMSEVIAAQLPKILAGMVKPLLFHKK
Outline: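 BSI calculated as the ratio of RBA to NSB.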

[4] = target: T1, Progesterone receptor (Homo sapiens); assay: Relative binding affinity against progesterone receptor at 0 degree Celsius determined in a competitive radiometric binding assay (R5020=100%).
Outline: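 Competitive radiometric binding at 0 °C against tritium-labeled R5020 as the standard (RBA = 100). Values are the average of two experiments.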

Rattus norvegicus [5] = species on record: Rattus norvegicus; assay: Tissue biodistribution into estrogen-primed immature female rat lung at 1 hr time interval; type: ADME, organism-based; details: in vivo; outline: as §1
Rattus norvegicus [6] = species on record: Rattus norvegicus; assay: Tissue biodistribution into estrogen-primed immature female rat kidney at 1 hr time interval; type: ADME, organism-based; details: in vivo; outline: as §1
Rattus norvegicus [7] = species on record: Rattus norvegicus; assay: Tissue biodistribution into estrogen-primed immature female rat uterus/muscle at 1 hr time interval; type: ADME, organism-based; details: in vivo
[8] = target: T1, Progesterone receptor (Homo sapiens); assay: Nonspecific binding affinity against progesterone receptor was estimated relative to compound R5020
Rattus norvegicus [9] = species on record: Rattus norvegicus; assay: Tissue biodistribution into estrogen-primed immature female rat liver at 1 hr time interval; type: ADME, organism-based; details: in vivo; outline: as §1
Rattus norvegicus [10] = species on record: Rattus norvegicus; assay: Tissue biodistribution into estrogen-primed immature female rat blood at 1 hr time interval; type: ADME, organism-based; details: in vivo; outline: as §1
Rattus norvegicus [11] = species on record: Rattus norvegicus; assay: Tissue biodistribution into estrogen-primed immature female rat uterus at 1 hr time interval; type: ADME, organism-based; details: in vivo; outline: as §1
Rattus norvegicus [12] = species on record: Rattus norvegicus; assay: Tissue biodistribution into estrogen-primed immature female rat uterus/blood at 1 hr time interval; type: ADME, organism-based; details: in vivo; outline: as §1
Rattus norvegicus [13] = species on record: Rattus norvegicus; assay: Tissue biodistribution into estrogen-primed immature female rat fat at 1 hr time interval; type: ADME, organism-based, Adipose tissue; details: in vivo; outline: as §1
Rattus norvegicus [14] = species on record: Rattus norvegicus; assay: Tissue biodistribution into estrogen-primed immature female rat ovaries at 1 hr time interval; type: ADME, organism-based, Female gonad; details: in vivo; outline: as §1
Rattus norvegicus [15] = species on record: Rattus norvegicus; assay: Tissue biodistribution into estrogen-primed immature female rat muscle at 1 hr time interval; type: ADME, organism-based; details: in vivo; outline: as §1
[16] = Partition coefficient (logP); type: physicochemical; details: octanol/water
Outline: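 log P(o/w) (octanol/water) estimated by a reversed-phase HPLC method.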

| Compound | Injected dose/g (Rattus norvegicus [1]) | Injected dose/g (Rattus norvegicus [2]) | BSI [3] | RBA [4] | Injected dose/g (Rattus norvegicus [5]) | Injected dose/g (Rattus norvegicus [6]) | Uterus to muscle uptake ratio (Rattus norvegicus [7]) | NSB [8] | Injected dose/g (Rattus norvegicus [9]) | Injected dose/g (Rattus norvegicus [10]) | Injected dose/g (Rattus norvegicus [11]) | Uterus to blood concentration ratio (Rattus norvegicus [12]) | Injected dose/g (Rattus norvegicus [13]) | Injected dose/g (Rattus norvegicus [14]) | Injected dose/g (Rattus norvegicus [15]) | logP [16] | logP ([16]; read-out: logP) |
| --- | --- | --- | --- | --- | --- | --- | --- | --- | --- | --- | --- | --- | --- | --- | --- | --- | --- |
| CC[C@@H]1C[C@H]2[C@@H]3CCC4=CC(=O)CC[C@@H]4[C@H]3CC[C@]2(C)[C@H]1C(=O)CF | 0.63% | 3.18% | 374 | 700 | 0.47% | 1.05% | 15.98% | 1.87 | 3.34% | 0.25% | 6.43% | 26.26% | 3.56% | 2.86% | 0.42% | – | – |
| CC(=O)[C@@]12O[C@](C)(c3ccc(F)cc3)O[C@@H]1CC1C3CCC4=CC(=O)CC[C@]4(C)C3CC[C@@]12C (stereo partly drawn) | 0.56% | 1.76% | 10 | 53 | 1.3% | 2.18% | 3.85% | 5.52 | 3.41% | 0.47% | 3.08% | 6.59% | 5.76% | 3.93% | 0.82% | – | – |
| CC(=O)[C@@]12OC(c3ccco3)O[C@@H]1CC1C3CCC4=CC(=O)CC[C@]4(C)C3CC[C@@]12C (stereo partly drawn) | – | – | – | – | – | – | – | 1.69 and 2.08 | – | – | – | – | – | – | – | 4.76 | 4.56 |
| CC1(c2ccco2)O[C@@H]2CC3C4CCC5=CC(=O)CC[C@@H]5C4CC[C@]3(C)[C@]2(C(=O)CO)O1 (stereo partly drawn) | – | – | – | – | – | – | – | 1.2 and 0.86 | – | – | – | – | – | – | – | 3.9 | 4.23 |
| CC(=O)[C@H]1CC[C@H]2[C@@H]3CCC4=CC(=O)CC[C@]4(C)[C@H]3CC[C@]12C | – | – | 16 | 13 | – | – | – | 0.83 | – | – | – | – | – | – | – | – | – |
| CC(=O)[C@@]12OC(C)(c3ccco3)O[C@@H]1CC1C3CCC4=CC(=O)CC[C@]4(C)C3CC[C@@]12C (stereo partly drawn) | – | – | 2 and < 1 | – | – | – | – | 2.08 and 2.74 | – | – | – | – | – | – | – | 5.03 | 4.76 |
